# STAT1 blocker – reduces IFN-gamma driven STAT1 reporter signal. NIH 3T3 STAT1-luciferase reporter, luminescence. inhibition, % at 5.5 µM. 200,000 compounds, 0.35% hits;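 active = inhibition above a set limit, the mean inhibition across all tested compounds plus 3 SD, cut at about 34% in these data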
# STAT3 act – increases IL-6 driven STAT3 reporter signal. U3A cells, IL-6 STAT3-luciferase reporter, luminescence; 100% = signal with IL-6 EC80 alone. activation (% of control), % at 5.6 µM. 190,000 compounds, 0.91% hits;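 active = activation above the screen-wide mean of compound activation plus 3 SD, cut at about 130% in these data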
#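 Test system: STAT3-luciferase reporter U3A cells; Detection: reporter luminescence signal; Times: 1 h compound pre-exposure, 6 h IL-6 stimulation, 37 °C; Benchmarks: IL-6-only high control; Also added: IL-6 stimulus at 33 ng/mL final.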
# STAT3 inh – inhibitors of IL-6 induced STAT3 signaling; U3A cells, IL-6 STAT3-luciferase reporter, luminescence; host cell line lacks STAT1; inhibition, % at 5.5 µM; 190,000 compounds, 0.89% hits; AID 862;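 active = inhibition above the mean inhibition across all screened compounds plus 3 SD, cut at about 44% in these data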
# STAT1 activator – increases IFN-gamma driven STAT1 reporter signal | NIH 3T3 STAT1-luciferase reporter, luminescence; 100% = IFN-gamma alone, no compound | 200,000 compounds, 2.6% hits | AID 932 | activation (% of control), % at 5.5 µM;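 active = activation above the screen-wide mean activation plus 3 SD, cut at about 130% in these data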
# Numbers stand for hits; . = inactive; / = not tested or not shown. Only some compounds are listed: those with a hit (about 4.3% of all), similar ones and a draw of the others.
SMILES,STAT1 blocker,STAT3 act,STAT3 inh,STAT1 activator
CCOC(=O)c1sc(NC(=O)c2ccccc2OC)nc1C,.,.,.,145.8
CCC(=O)NC(=S)Nc1ccc(NC(=S)NC(=O)c2ccc(C)cc2)cc1,.,.,.,.
Cc1cc(NC(=O)CCN2C(=O)C3C4C=CC(C4)C3C2=O)ccc1Br (stereo unspecified),.,.,.,.
Cc1cc(NC(=O)CCSc2ccc(Cl)cc2)no1,.,.,.,.
CC(=O)Cc1nsc(NC(=O)c2cccc(F)c2)n1,.,.,.,142.3
CC(C)NC(=S)Nc1ccc2nc3n(c(=O)c2c1)CCCCC3,.,.,.,.
O=CN1CCCN(Cc2nc(-c3cccc(Cl)c3)no2)CC1,.,.,.,.
Brc1ccc(-c2cnc(-c3cccs3)o2)cc1,.,.,.,143
CCN(c1ccccc1)S(=O)(=O)c1ccc(NC(=O)c2ccco2)cc1,.,.,.,.
COc1ccc(C(=O)Nc2nc(-c3cccs3)c(NC(C)=O)s2)cc1,.,.,.,.
COc1ccc(C(=O)Nc2ccc(S(=O)(=O)Nc3onc(C)c3C)cc2)c(OC)c1,.,.,.,.
O=C(O)CN(c1ccccc1)S(=O)(=O)c1cc(C(F)(F)F)cc(C(F)(F)F)c1,.,.,.,.
CCc1ccc(C(=O)Nc2cc(C)ccc2F)s1,.,.,.,132
NS(=O)(=O)c1ccc(NC(=O)/C=C/c2ccccc2[N+](=O)[O-])cc1,.,.,.,.
Cc1cccc(C)c1N/C=C/c1onc(C)c1[N+](=O)[O-],.,.,.,.
Cc1ccc(Nc2nc3ccccc3c(=O)[nH]2)cc1C,.,.,.,.
COc1cc2ncnc(NCCc3ccccc3)c2cc1OC,.,.,.,.
O=C(Nc1nnc(C(F)(F)F)s1)c1ccc(Br)s1,41.5,.,46.4,.
COc1cccc(C(=O)Nc2ccccc2F)c1,.,.,.,132
CNc1cncc(C(=O)O)c1,.,.,.,.
COc1cc(C)c(NC(=S)Nc2cccc(Cl)c2C)cc1OC,.,.,.,.
Cc1ccc(N/C=C/C(=O)c2ccc(C)cc2)cc1,.,.,.,144
COCCNc1nc2sc3c(c2c(=O)n1Cc1ccco1)CCCCC3,.,.,.,129
Cc1ccc2nsnc2c1NC(=O)c1ccc(-c2cc(Cl)ccc2Cl)o1,.,.,.,128.8
CCC(=O)Nc1ccc(NC(=O)c2cccc(OC)c2)nc1,.,.,.,129
SMILES,STAT1 blocker,STAT3 act,STAT3 inh,STAT1 activator
CCOC(=O)N1CCN(C(=O)C(=O)NNC(=O)COc2ccc(Cl)cc2)CC1,.,.,.,.
Cn1c(=O)oc2cc(S(=O)(=O)N3CCCC(C(=O)Nc4ccccn4)C3)ccc21 (stereo unspecified),.,.,.,.
COC(=O)c1sc2nc3c(cc2c1N)COC(C)(C)C3,.,.,.,142
C=CCn1c(N/N=C/c2ccc(O)cc2)nc2ccccc2c1=O,.,.,.,.
CCOC(=O)c1c(C)oc2ccc(OC(=O)COc3c(F)c(F)c(F)c(F)c3F)cc12,.,.,.,.
COc1ccc(C(=O)Nc2cc(OC)cc(OC)c2)cc1,.,.,.,132
CCS(=O)(=O)N1Cc2ccccc2CC1C(=O)Nc1nccs1 (stereo unspecified),.,.,.,133
NC1=NC(=O)/C(=C\c2cc([N+](=O)[O-])ccc2Cl)S1,.,.,.,.
CCNC(=S)NNC(=O)c1cc(-c2ccc(OCC)cc2)nc2ccccc12,86,.,99,.
CCc1ccc(-c2cc(C(=O)Nn3cnnc3)c3ccccc3n2)cc1,64,.,82,.
CCOc1ccccc1OCCn1ncc2ccc(OC)c(OC)c2c1=O,.,.,.,.
Cc1ccc(C)c(S(=O)(=O)N2CC(=O)N(CCc3ccccc3)C(=O)C2)c1,.,.,.,.
O=C(Nc1ccc(Cl)cc1)c1ccc(OCC2CCCO2)cc1 (stereo unspecified),.,.,.,137.0
Clc1cnc(N/N=C/c2cccs2)c(Cl)c1,.,.,.,134
CC(C)c1ccc(-c2nnn(CCC(=O)O)n2)cc1,47.7,.,78.0,.
O=C(NCC(O)CN1CCOCC1)c1ccc([N+](=O)[O-])cc1 (stereo unspecified),.,.,.,.
COc1ccc2cnn(CCOc3ccccc3)c(=O)c2c1OC,.,.,.,146
CC(C)N(C(=O)COC(=O)CNC(=O)c1ccc(Br)cc1)c1ccccc1,.,.,.,.
COc1cc(C2Nc3ccccc3C(=O)N2c2ccc3c(c2)OCCO3)ccc1OCC(C)C (stereo unspecified),.,.,.,132
Cc1cc(C)nc(-n2nc(C)c(Sc3ccc(F)cc3)c2N)n1,.,.,.,131
CC(C)CCN1CCN(Cc2cccc(C(F)(F)F)c2)CC1CCO (stereo unspecified),.,.,.,.
Nc1nnc(-c2ccc(Cl)cc2Cl)s1,.,.,.,147

# From PubChem
